Experimental findings from ChEMBL document CHEMBL3739303, “Targeting the Src Homology 2 (SH2) Domain of Signal Transducer and Activator of Transcription 6 (STAT6) with Cell-Permeable, Phosphatase-Stable Phosphopeptide Mimics Potently Inhibits Tyr641 Phosphorylation and Transcriptional Activity” (J Med Chem, 2015) are described below.

Molecules are shown by their SMILES. Peptide text beside a SMILES is read from it.

The target in the assay is T1, Signal transducer and activator of transcription 6 (Homo sapiens, UniProt P42226).
T1 sequence (P42226 whole entry): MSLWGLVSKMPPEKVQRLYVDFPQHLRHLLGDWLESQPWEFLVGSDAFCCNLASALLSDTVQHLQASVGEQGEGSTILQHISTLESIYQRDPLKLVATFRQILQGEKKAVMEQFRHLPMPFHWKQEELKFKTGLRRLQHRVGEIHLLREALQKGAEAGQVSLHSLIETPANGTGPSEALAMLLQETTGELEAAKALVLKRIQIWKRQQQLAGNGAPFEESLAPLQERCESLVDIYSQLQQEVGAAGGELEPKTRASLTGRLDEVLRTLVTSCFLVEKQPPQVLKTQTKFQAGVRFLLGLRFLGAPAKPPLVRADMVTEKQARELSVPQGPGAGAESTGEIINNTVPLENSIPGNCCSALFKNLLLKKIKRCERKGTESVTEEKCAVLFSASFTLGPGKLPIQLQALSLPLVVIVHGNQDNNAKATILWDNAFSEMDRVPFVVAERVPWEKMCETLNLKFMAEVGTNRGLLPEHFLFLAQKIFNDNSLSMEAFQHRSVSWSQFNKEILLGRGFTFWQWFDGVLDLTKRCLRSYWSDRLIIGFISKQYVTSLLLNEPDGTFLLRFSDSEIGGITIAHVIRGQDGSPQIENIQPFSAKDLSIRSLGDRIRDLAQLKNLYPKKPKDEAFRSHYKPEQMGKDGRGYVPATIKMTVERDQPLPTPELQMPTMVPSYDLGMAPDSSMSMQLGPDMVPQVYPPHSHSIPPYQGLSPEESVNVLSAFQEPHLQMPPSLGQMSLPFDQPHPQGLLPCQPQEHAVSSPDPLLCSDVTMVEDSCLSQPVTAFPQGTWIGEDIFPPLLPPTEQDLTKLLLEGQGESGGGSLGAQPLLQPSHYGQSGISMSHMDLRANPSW
Briefly: Inhibition of STAT6 (unknown origin) expressed in Escherichia coli using FAM-Ala-pTyr-Lys-ProPhe-Gln-Asp-Leu-Ile-NH2 as substrate by fluorescence polarization assay. A digest of the protocol: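 His6-tagged STAT6 construct (coiled-coil, DNA-binding, linker and SH2 domains), purified by nickel IMAC; competitive FP binding. STAT6 at 480 nM mixed with 20 nM FAM-labelled phosphopeptide probe, then equal volume of serially diluted peptides (from 200 μM) added. Buffer: 50 mM NaCl, 10 mM Hepes, 1 mM Na4EDTA, 2 mM DTT, 1% NP-40. mP plotted against log concentration; IC50 by nonlinear regression; triplicate, three probe preparations; mean ± SD.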
On the technique in general: Fluorescence polarisation rises when a labelled molecule tumbles more slowly, as on binding a larger partner.
In the case of `C/C(=C\C(=O)N[C@H](C(=O)N1CCC[C@H]1C(=O)N(C)C)C(C)(C)C)c1ccc(OP(=O)(O)O)cc1`, the 50% inhibitory concentration (IC50) was 740 nM.

With `C/C(=C\C(=O)N[C@H](C(=O)N1CCCC1/C=C/c1ccccc1)C(C)(C)C)c1ccc(OP(=O)(O)O)cc1` (stereo partly drawn), the half-maximal inhibitory concentration (IC50) was found to be 3430 nM.

Compound `C/C(=C\C(=O)N[C@H](C(=O)N1CCC[C@H]1C(=O)NCc1ccccc1)C(C)(C)C)c1ccc(OP(=O)(O)O)cc1` had a 50% inhibitory concentration (IC50) of 340 nM.

Take `CC(=O)N[C@@H](Cc1ccc(OP(=O)(O)O)cc1)C(=O)N[C@@H](CCCCN)C(=O)N1CCC[C@H]1C(=O)N[C@@H](Cc1ccccc1)C(=O)N[C@@H](CCC(N)=O)C(=O)N[C@@H](CC(=O)O)C(=O)N[C@@H](CC(C)C)C(N)=O` (HELM PEPTIDE1{[ac].[O=C([C@H](Cc1ccc(OP(=O)(O)O)cc1)N[*:1])[*:2]].K.P.F.Q.D.L.[am]}$$$$V2.0): the IC50 worked out at 2400 nM.

Compound `CC(C)(C)[C@H](NC(=O)c1cc2cc(OP(=O)(O)O)ccc2[nH]1)C(=O)N1CCC[C@H]1C(=O)N(c1ccccc1)c1ccc(I)cc1` gave an IC50 of 140 nM.

Compound `NCCCC[C@H](NC(=O)[C@H](Cc1ccc(OP(=O)(O)O)cc1)NC(=O)/C=C/c1ccccc1)C(=O)N1CCC[C@H]1C(=O)N[C@@H](Cc1ccccc1)C(N)=O` (HELM PEPTIDE1{[O=C(/C=C/c1ccccc1)[*:2]].[O=C([C@H](Cc1ccc(OP(=O)(O)O)cc1)N[*:1])[*:2]].K.P.F.[am]}$$$$V2.0) came in with a 50% inhibitory concentration (IC50) of 6600 nM.

For `C/C(=C\C(=O)N[C@H](C(=O)N(C)[C@@H](C)C(=O)N(C)c1ccccc1)C(C)(C)C)c1ccc(OP(=O)(O)O)cc1`, it took 480 nM to reach half-maximal inhibition (IC50).

For `C/C(=C\C(=O)N[C@H](C(=O)N1CCCC1CCCCc1ccccc1)C(C)(C)C)c1ccc(OP(=O)(O)O)cc1` (stereo partly drawn), inhibition was half-maximal at 1070 nM (IC50).

With `C/C(=C\C(=O)N[C@H](C(=O)N1CCC[C@H]1C(=O)N(C)c1ccccc1)C(C)(C)C)c1ccc(OP(=O)(O)O)cc1`, the IC50 stood at 120 nM.

In the case of `C/C(=C\C(=O)N[C@H](C(=O)N1CCCC1/C=C/CCc1ccccc1)C(C)(C)C)c1ccc(OP(=O)(O)O)cc1` (stereo partly drawn), the IC50 was determined as 540 nM.

In turn, `CC(C)(C)[C@H](NC(=O)/C=C/c1ccc(OP(=O)(O)O)cc1)C(=O)N1CCC[C@H]1C(=O)N(c1ccccc1)c1ccc(I)cc1` had an IC50 of 44 nM.

In turn, `CC(=O)N[C@@H](Cc1ccc(OP(=O)(O)O)cc1)C(=O)N[C@@H](CCCCN)C(=O)N1CCC[C@H]1C(=O)N[C@@H](Cc1ccccc1)C(=O)N[C@@H](CCC(N)=O)C(N)=O` (HELM PEPTIDE1{[ac].[O=C([C@H](Cc1ccc(OP(=O)(O)O)cc1)N[*:1])[*:2]].K.P.F.Q.[am]}$$$$V2.0) showed an IC50 of 4200 nM.

In turn, `CC(=O)N[C@@H](Cc1ccc(OP(=O)(O)O)cc1)C(=O)N[C@@H](CCCCN)C(=O)N1CCC[C@H]1C(=O)N[C@@H](Cc1ccccc1)C(N)=O` (HELM PEPTIDE1{[ac].[O=C([C@H](Cc1ccc(OP(=O)(O)O)cc1)N[*:1])[*:2]].K.P.F.[am]}$$$$V2.0) showed a 50% inhibitory concentration (IC50) of 6100 nM.

With `CC(C)(C)[C@H](NC(=O)/C=C/c1ccc(OP(=O)(O)O)cc1)C(=O)N1CCC[C@H]1C(=O)Nc1ccccc1`, inhibition was half-maximal at 1250 nM (IC50).

Turning to `C/C(=C\C(=O)N[C@H](C(=O)N1CCC[C@H]1C(=O)NCCc1ccccc1)C(C)(C)C)c1ccc(OP(=O)(O)O)cc1`, the IC50 amounted to 250 nM.

`CC[C@H](C)[C@H](NC(=O)[C@H](CC(C)C)NC(=O)[C@H](CC(=O)O)NC(=O)[C@H](CCC(N)=O)NC(=O)[C@H](Cc1ccccc1)NC(=O)[C@@H]1CCCN1C(=O)[C@H](CCCCN)NC(=O)[C@H](Cc1ccc(OP(=O)(O)O)cc1)NC(C)=O)C(N)=O` (HELM PEPTIDE1{[ac].[O=C([C@H](Cc1ccc(OP(=O)(O)O)cc1)N[*:1])[*:2]].K.P.F.Q.D.L.I.[am]}$$$$V2.0): half-maximal inhibition (IC50) required 1800 nM.

Compound `CC(=O)N[C@@H](Cc1ccc(OP(=O)(O)O)cc1)C(=O)N[C@@H](CCCCN)C(=O)N1CCC[C@H]1C(=O)N[C@@H](Cc1ccccc1)C(=O)N[C@@H](CCC(N)=O)C(=O)N[C@@H](CC(=O)O)C(N)=O` (HELM PEPTIDE1{[ac].[O=C([C@H](Cc1ccc(OP(=O)(O)O)cc1)N[*:1])[*:2]].K.P.F.Q.D.[am]}$$$$V2.0) registered an IC50 of 4500 nM.

The compound `C/C(=C\C(=O)N[C@H](C(=O)N1CCCC1CN(C)c1ccccc1)C(C)(C)C)c1ccc(OP(=O)(O)O)cc1` (stereo partly drawn) showed an IC50 of 410 nM.

`NCCCC[C@H](NC(=O)/C=C/c1ccc(OP(=O)(O)O)cc1)C(=O)N1CCC[C@H]1C(=O)N[C@@H](Cc1ccccc1)C(N)=O` showed an IC50 of 8600 nM.

Consider `C/C(=C\C(=O)N[C@H](C(=O)N(C)CC(=O)N(C)c1ccccc1)C(C)(C)C)c1ccc(OP(=O)(O)O)cc1`, for which half-maximal inhibition (IC50) required 270 nM.

In turn, `C/C(=C\C(=O)N[C@H](C(=O)N1CCC[C@H]1C(=O)N(c1ccccc1)c1ccc(I)cc1)C(C)(C)C)c1ccc(OP(=O)(O)O)cc1` had an IC50 of 28 nM.

`CN(C(=O)[C@@H]1CCCN1C(=O)[C@@H](NC(=O)/C=C/c1ccc(OP(=O)(O)O)cc1)C(C)(C)C)c1ccccc1` returned an IC50 of 870 nM.

In turn, `CC(=O)N[C@@H](Cc1ccc(OP(=O)(O)O)cc1)C(=O)N[C@@H](CCCCN)C(=O)N1CCC[C@H]1C(N)=O` (HELM PEPTIDE1{[ac].[O=C([C@H](Cc1ccc(OP(=O)(O)O)cc1)N[*:1])[*:2]].K.P.[am]}$$$$V2.0) displayed a half-inhibitory concentration (IC50) of 5200 nM.

In general, IC50 refers to the concentration that gives 50% inhibition. Low readings indicate inhibition by little substance, high ones a need for much substance.
